Results reported in ChEMBL document CHEMBL2203129, “Structure-activity relationship studies of naphthol AS-E and its derivatives as anticancer agents by inhibiting CREB-mediated gene transcription” (Bioorg Med Chem, 2012).
Activity calls are given as the source filed them. The rule behind the calls is not given here.

What was measured:
MDA-MB-468 = assay: Growth inhibition of human MDA-MB-468 cells after 72 hrs by MTT assay; assay type: functional; conditions: MDA-MB-468, 72 h
MDA-MB-231 = assay: Growth inhibition of human MDA-MB-231 cells after 72 hrs by MTT assay; assay type: functional; conditions: MDA-MB-231, 72 h
MCF7 [1] = assay: Growth inhibition of human MCF7 cells after 72 hrs by MTT assay; assay type: functional; conditions: MCF7, 72 h
A549 = assay: Growth inhibition of human A549 cells after 72 hrs by MTT assay; assay type: functional; conditions: A549, 72 h
[2] = Inhibition of CREB-mediated gene transcription in human HEK293T cells by renilla luciferase reporter assay; assay type: cell-based; conditions: HEK-293T
How it was run: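 HEK 293T cells transfected with pCRE-RLuc, replated after 3 h and attached overnight; compound added, then forskolin (final 10 µM) 30 min later; 5 h at 37 °C.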

[3] = Inhibition of KIX domain of CBP interaction with KID domain of CREB after 20-24 hrs by Renilla luciferase complementation assay
How it was run: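 RLucC-KIX (20 ng) and KID-RLucN lysate (1.0 µg) per reaction in Renilla lysis buffer with compound, incubated at 4 °C for 20–24 h; residual luminescence read with benzyl-coelenterazine in PBS pH 7.4.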

MCF7 [4] = assay: Cytotoxicity against human MCF7 cells expressing wild type CREB assessed as reduction in cell proliferation at 10 to 50 uM after 48 hrs by MTT assay; assay type: functional, cell-based
How it was run: (§1)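 MCF-7 cells stably transfected with Flag-tagged VP16-CREB (G418 2 mg/mL selection; expression checked by anti-FLAG blot) alongside parental MCF-7. Compound at indicated concentrations in triplicate for 48 h; live cells quantified with MTT reagent; Student's t-test.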

MCF7 [5] = assay: Cytotoxicity against human MCF7 cells expressing VP16-CREB mutant assessed as reduction in cell proliferation at 10 to 50 uM after 48 hrs by MTT assay; assay type: functional, cell-based; how it was run: as §1

| Compound | GI50 (MDA-MB-468) | GI50 (MDA-MB-231) | GI50 (MCF7 [1]) | GI50 (A549) | IC50 [2] | IC50 [3] | Activity (MCF7 [4]) | Activity (MCF7 [5]) |
| --- | --- | --- | --- | --- | --- | --- | --- | --- |
| O=C(Nc1ccc(F)c(F)c1)c1cc2ccccc2cc1O | 4.19 µM | 11.6 µM | 2.09 µM | 3.57 µM | 3.73 µM | 2.39 µM |  |  |
| CN(C(=O)c1cc2ccccc2cc1O)c1ccc(Cl)cc1 |  |  |  |  |  |  | Active | Active |
| O=C(Nc1ccc(Br)cc1)c1cc2ccccc2cc1O | 6.61 µM | 9.93 µM | 1.83 µM | 3.98 µM | 3.45 µM | 9.59 µM |  |  |
| O=C(Nc1ccc(C(F)(F)F)cc1)c1cc2ccccc2cc1O | 63.3 µM | 64.2 µM | 3.62 µM | 4.15 µM | 6.75 µM | > 50 µM |  |  |
| O=C(Nc1cnccn1)c1cc2ccccc2cc1O | 37.6 µM | > 100 µM | 17.9 µM | 33.2 µM | > 50 µM | 20.3 µM |  |  |

More lines, in order of falling GI50 (MDA-MB-468), values ahead:

| GI50 (MDA-MB-468) | GI50 (MDA-MB-231) | GI50 (MCF7 [1]) | GI50 (A549) | IC50 [2] | IC50 [3] | Compound | Activity (MCF7 [4]) | Activity (MCF7 [5]) |
| --- | --- | --- | --- | --- | --- | --- | --- | --- |
| 2.94 µM | 7.87 µM | 9.76 µM | 5.51 µM | 4.98 µM | 34.5 µM | O=C(Nc1ccc(I)cc1)c1cc2ccccc2cc1O |  |  |
| 2.58 µM | 4.91 µM | 2.43 µM | 3.68 µM | 2.7 µM | > 50 µM | O=C(Nc1cccc(Cl)c1)c1cc2ccccc2cc1O |  |  |
| 0.85 µM | 2.2 µM | 6.86 µM | 3.65 µM | 2.29 µM | 5.13 µM | O=C(Nc1ccc(F)c(Cl)c1)c1cc2ccccc2cc1O |  |  |
